Data set [1] can be described thus: Cytotoxicity against human MDA-MB-231 cells assessed as reduction in cell viability after 24 hrs by MTS assay. It is filed as cell-based. A digest of the protocol:
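Cells are seeded at 10^4/well in 5% FBS/DMEM and grown 24 h at 37 °C, 5% CO2. They are then exposed 24 h to 1, 5, 10 or […] μM compound or vehicle (0.25% DMSO in PBS), with 5 wells per concentration. MTS is added for 30 min and absorbance read at 490 nm. The maximum non-toxic concentration is judged against vehicle, mean of five repeats.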
For orientation: Formazan colour is commonly taken as a measure of viable cells.

Data set [2] addresses T1, Sodium channel protein type 5 subunit alpha (Homo sapiens, UniProt Q14524). The experiment in a line: Inhibition of neonatal Nav1.5 in human MDA-MB-231 cells assessed as reduction in inward sodium peak current at 10 uM at -100 mV holding potential after 5 to 10 mins by whole cell patch clamp method relative to control. It is filed as cell-based. Particulars: MDA-MB-231, human. A digest of the protocol:
(§1)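 Whole-cell voltage clamp is used, with capacitance and series resistance compensated 60% and P/2 leak subtraction. Cells are perifused with PSS (mM: NaCl 140, KCl 4, MgCl2 1, CaCl2 2, NaH2PO4 0.33, glucose 11.1, HEPES 10; pH 7.4), with or without compound (final 0.2% DMSO), for 5–10 min. Peak INa is evoked by 30 ms steps from −100 to −5 mV. Percent block is taken from peak current. The concentration-response over 0.1–100 μM is Hill-fitted.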
In general terms: In patch-clamp work, channel activity is measured electrically.
Target sequence in this assay (Q14524 whole entry, the tested form may be a part): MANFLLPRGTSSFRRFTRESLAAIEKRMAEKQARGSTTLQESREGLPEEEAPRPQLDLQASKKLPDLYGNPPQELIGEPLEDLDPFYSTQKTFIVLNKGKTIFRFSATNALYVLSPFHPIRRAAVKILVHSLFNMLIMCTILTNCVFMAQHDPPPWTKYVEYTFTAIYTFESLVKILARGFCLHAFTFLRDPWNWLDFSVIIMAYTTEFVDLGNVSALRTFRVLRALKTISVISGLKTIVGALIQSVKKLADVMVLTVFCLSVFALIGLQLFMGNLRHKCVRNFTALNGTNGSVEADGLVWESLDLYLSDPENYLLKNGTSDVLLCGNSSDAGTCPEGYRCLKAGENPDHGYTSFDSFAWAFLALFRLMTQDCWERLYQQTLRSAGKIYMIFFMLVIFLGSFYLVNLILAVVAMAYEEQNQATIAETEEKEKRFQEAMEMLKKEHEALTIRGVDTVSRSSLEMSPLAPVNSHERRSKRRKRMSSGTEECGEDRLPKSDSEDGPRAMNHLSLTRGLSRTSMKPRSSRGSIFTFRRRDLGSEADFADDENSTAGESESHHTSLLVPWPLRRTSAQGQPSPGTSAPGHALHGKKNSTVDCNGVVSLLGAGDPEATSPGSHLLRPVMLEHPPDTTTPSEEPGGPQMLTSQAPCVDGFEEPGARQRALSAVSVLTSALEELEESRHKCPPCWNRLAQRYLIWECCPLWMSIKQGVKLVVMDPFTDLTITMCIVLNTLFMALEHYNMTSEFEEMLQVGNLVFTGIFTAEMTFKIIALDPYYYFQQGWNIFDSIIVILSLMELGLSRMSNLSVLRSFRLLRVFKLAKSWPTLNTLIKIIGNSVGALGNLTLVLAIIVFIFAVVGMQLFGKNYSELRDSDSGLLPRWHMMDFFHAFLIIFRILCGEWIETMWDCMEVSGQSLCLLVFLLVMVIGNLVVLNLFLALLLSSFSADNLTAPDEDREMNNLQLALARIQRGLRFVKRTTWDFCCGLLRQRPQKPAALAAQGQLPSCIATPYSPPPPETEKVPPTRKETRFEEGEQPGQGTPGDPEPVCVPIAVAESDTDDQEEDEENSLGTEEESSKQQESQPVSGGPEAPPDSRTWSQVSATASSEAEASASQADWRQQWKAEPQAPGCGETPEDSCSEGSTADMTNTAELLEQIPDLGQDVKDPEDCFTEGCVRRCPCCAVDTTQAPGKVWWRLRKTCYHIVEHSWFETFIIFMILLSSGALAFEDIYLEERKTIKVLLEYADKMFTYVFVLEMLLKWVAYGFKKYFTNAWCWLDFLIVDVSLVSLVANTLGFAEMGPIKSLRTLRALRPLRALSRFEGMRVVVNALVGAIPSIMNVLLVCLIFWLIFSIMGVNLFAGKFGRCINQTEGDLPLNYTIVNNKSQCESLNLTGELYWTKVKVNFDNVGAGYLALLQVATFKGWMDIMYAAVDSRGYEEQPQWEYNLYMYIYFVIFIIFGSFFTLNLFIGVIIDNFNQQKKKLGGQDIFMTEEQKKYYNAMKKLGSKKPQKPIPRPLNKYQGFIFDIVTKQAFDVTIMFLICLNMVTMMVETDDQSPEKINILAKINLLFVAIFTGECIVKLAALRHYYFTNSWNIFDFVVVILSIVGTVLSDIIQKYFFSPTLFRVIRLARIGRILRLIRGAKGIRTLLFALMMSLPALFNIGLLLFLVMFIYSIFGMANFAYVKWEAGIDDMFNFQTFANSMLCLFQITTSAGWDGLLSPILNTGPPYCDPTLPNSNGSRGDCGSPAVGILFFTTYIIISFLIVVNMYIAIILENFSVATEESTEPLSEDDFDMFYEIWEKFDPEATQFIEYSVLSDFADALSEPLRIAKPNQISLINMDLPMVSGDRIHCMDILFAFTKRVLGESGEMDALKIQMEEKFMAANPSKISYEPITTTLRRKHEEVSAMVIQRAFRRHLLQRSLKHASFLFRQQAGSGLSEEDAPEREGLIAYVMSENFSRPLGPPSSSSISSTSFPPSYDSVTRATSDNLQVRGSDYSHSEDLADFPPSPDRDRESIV

The target in data set [3] is T1, Sodium channel protein type 5 subunit alpha. The data set can be described thus: Inhibition of neonatal Nav1.5 in human MDA-MB-231 cells assessed as reduction in inward sodium peak current at 1 uM at -100 mV holding potential after 5 to 10 mins by whole cell patch clamp method relative to control. It is filed as cell-based. Particulars: MDA-MB-231, human. In a few lines: (§2)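 Whole-cell voltage clamp on MDA-MB-231 cells grown in 5% FBS DMEM, with 60% capacitance and series-resistance compensation and P/2 leak subtraction. Cells were perifused with PSS (mM: NaCl 140, KCl 4, MgCl2 1, CaCl2 2, NaH2PO4 0.33, glucose 11.1, HEPES 10; pH 7.4) with 0.2% DMSO, and compound was applied 5–10 min (final 0.1–100 μM). Peak INa was evoked by 30 ms steps from −100 to −5 mV. Percent block was taken against control, followed by wash-out.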
Target sequence in this assay (Q14524 whole entry, the tested form may be a part): as above

For data set [4], the system named is MDA-MB-231. The experiment in a line: Anti-invasive activity against human MDA-MB-231 cells at 1 uM after 24 hrs by Hema staining based microscopic method relative to control. It is filed as functional. Particulars: MDA-MB-231, 24 h. In a few lines: (§3)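 Matrigel-coated transwell invasion chambers are hydrated 2 h at 37 °C, with 5% FBS/DMEM above and 10% FBS/DMEM below as chemoattractant. 4 × 10^4 cells go in the upper chamber. Compound or vehicle (0.2% DMSO in PBS) is added to both chambers. After 24 h at 37 °C, 5% CO2, invaded cells are fixed, Hema-stained and counted in five membrane regions. Counts are normalized to solvent control, mean ± SD.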

Data set [5] deals with T1, Sodium channel protein type 5 subunit alpha. The data set can be described thus: Irreversible inhibition of neonatal Nav1.5 in human MDA-MB-231 cells assessed as reduction in sodium peak current elecited for membrane depolarization from -100 mV to -5 mV at -100 mV holding potential treated for 5 to 10 mins followed by compound washout by whole cell patch clamp method relative to control. The data set is classed as cell-based. A digest of the protocol:
as §2
Target sequence in this assay (Q14524 whole entry, the tested form may be a part): as above

Data set [6] has the same target. The data set can be described thus: Inhibition of neonatal Nav1.5 in human MDA-MB-231 cells assessed as reduction in inward sodium peak current at -100 mV holding potential after 5 to 10 mins by whole cell patch clamp method. The data set is classed as cell-based. In a few lines: as §1
Target sequence in this assay (Q14524 whole entry, looked up, the tested form may be a part): as the sequence (Q14524 whole entry, the tested form may be a part) above
Data set [7] has the same target. The data set can be described thus: Inhibition of neonatal Nav1.5 in human MDA-MB-231 cells assessed as reduction in inward sodium peak current at 100 uM at -100 mV holding potential after 5 to 10 mins by whole cell patch clamp method relative to control. It is filed as cell-based. Particulars: MDA-MB-231, human. A digest of the protocol: as §2
Target sequence in this assay (Q14524 whole entry, the tested form may be a part): as above
The target is the same in data set [8]. The data set can be described thus: Inhibition of neonatal Nav1.5 in human MDA-MB-231 cells assessed as reduction in inward sodium peak current by measuring half activation potential at 10 uM at -100 mV holding potential after 5 to 10 mins by whole cell patch clamp method (reference value: -33 +/- 1.2 mV). The data set is classed as cell-based. The conditions noted are these: mda-mb-231, 10 µM.
Target sequence in this assay (Q14524 whole entry, the tested form may be a part): as above

For data set [9] the target is unchanged. The data set can be described thus: Inhibition of neonatal Nav1.5 in human MDA-MB-231 cells assessed as reduction in inward sodium peak current by measuring half inactivation potential at 10 uM at -100 mV holding potential after 5 to 10 mins by whole cell patch clamp method (reference value: -71.6 +/- 0.4 mV). It is filed as cell-based. The conditions noted are these: mda-mb-231, 10 µM.
Target sequence in this assay (Q14524 whole entry, the tested form may be a part): as above

Data set [10] relates to MDA-MB-231. The data set can be described thus: Anti-invasive activity against human MDA-MB-231 cells at 0.1 uM after 24 hrs by Hema staining based microscopic method relative to control. The conditions noted are these: MDA-MB-231, 24 h. The data set is classed as functional. In a few lines: as §3
Data set [11] deals with T1, Sodium channel protein type 5 subunit alpha. The data set can be described thus: Inhibition of neonatal Nav1.5 in human MDA-MB-231 cells assessed as reduction in inward sodium peak current by measuring half activation potential at 10 uM at -100 mV holding potential after 5 to 10 mins by whole cell patch clamp method (reference value: -30.7 +/- 0.9 mV). The data set is classed as cell-based. The conditions noted are these: mda-mb-231, 10 µM.

For data set [12] the target is unchanged. The data set can be described thus: Inhibition of neonatal Nav1.5 in human MDA-MB-231 cells assessed as reduction in inward sodium peak current by measuring half inactivation potential at 10 uM at -100 mV holding potential after 5 to 10 mins by whole cell patch clamp method (reference value: -66 +/- 2.5 mV). The data set is classed as cell-based. Particulars: mda-mb-231, 10 µM.

For data set [13] the target is unchanged. The data set can be described thus: Reversible inhibition of neonatal Nav1.5 in human MDA-MB-231 cells assessed as reduction in sodium peak current elecited for membrane depolarization from -100 mV to -5 mV by measuring remaining current amplitude at 0.1 to 100 uM at -100 mV holding potential treated for 5 to 10 mins followed by compound washout by whole cell patch clamp method relative to control.

Data set [14] relates to MDA-MB-231. Particulars: Homo sapiens, 30 uM.

Broadly, the inhibition is the relative decrease from the control value, in per cent. Usually IC50 stands for the concentration at which inhibition is half-maximal.

For the molecule `Fc1ccc(C(CCCNCCCN2CCCCC2)c2ccc(F)cc2)cc1`, the MNTC at 24 h in [1] was found to be 5 µM. Also, the inhibition at 10 µM in data set [2] worked out at 50%. Further, the inhibition at 1 µM in [3] stood at 34.9%; in the data set with MDA-MB-231 [4], 30.3%. The “inhibition (INH)” value in data set [5] is given as “Dose-dependent effect”. The half-inhibitory concentration (IC50) in data set [6] is 4.8 µM. Further, in [7], the inhibition at 100 µM is above 95%. For the same molecule, the V1/2 in [8] is reported as -34.9 mV; in data set [9], -88.6 mV. The same molecule registered an inhibition at 0.1 µM in the data set on MDA-MB-231 [10] of 20%.

With `Fc1ccc(C(CCCNCCCc2ccccc2)c2ccc(F)cc2)cc1`, the MNTC at 24 h in data set [1] was determined as 10 µM. In addition, the inhibition at 10 µM in data set [2] amounted to 30%.

Turning to `CC(C)(C)CCCCNCCCN1CCCCC1`, the MNTC at 24 h in data set [1] was determined as 10 µM. In addition, the inhibition at 10 µM in data set [2] was 30%.

Turning to `Fc1ccc(CCCCNCCCN2CCCCC2)cc1`, the MNTC at 24 h in data set [1] was above 25 µM. Further, in data set [2], the inhibition at 10 µM came out at 60%. The inhibition at 1 µM is 25% in data set [3] and 28% in the data set on MDA-MB-231 [4]. The concentration for half-maximal inhibition (IC50) in data set [6] stood at 5.9 µM. The inhibition at 100 µM in data set [7] was above 95%. Moreover, the results for the V1/2 in [11] and in data set [12] were -36.8 mV and -77.5 mV, respectively. In the data set on MDA-MB-231 [10], this molecule displayed an inhibition at 0.1 µM of 20%. In addition, the Activity in data set [13] is on record as 17.4%.

For `Fc1ccc(C(CCCNCCc2ccccc2)c2ccc(F)cc2)cc1`, the MNTC at 24 h in data set [1] amounted to 10 µM. Further, the inhibition at 10 µM in [2] worked out at 30%.

For `NC1=N[C@H](O)[C@H]2[C@H]3O[C@]4(O)O[C@@H]([C@@H](O)[C@@]2(N1)[C@@H]4O)[C@]3(O)CO` [TETRODOTOXIN], the MNTC at 24 h in data set [1] is 30 µM. The inhibition in the data set on MDA-MB-231 [14] amounted to 31.5%.

For the origin of these results see ChEMBL document CHEMBL4219233, “Discovery and evaluation of nNav1.5 sodium channel blockers with potent cell invasion inhibitory activity in breast cancer cells” (Bioorg Med Chem, 2018).
